Here are results for two compounds from ChEMBL document CHEMBL1629690, “Development of hexadecyloxypropyl tenofovir (CMX157) for treatment of infection caused by wild-type and nucleoside/nucleotide-resistant HIV” (Antimicrob Agents Chemother, 2010).

The structures appear in SMILES notation.

Data set [1] deals with Human immunodeficiency virus 1. The data set can be described thus: Antiviral activity against HIV1 subtype B isolate ADA infected in human PBMC after 48 to 72 hrs by MTS assay. Particulars: Human immunodeficiency virus 1, isolate ADA; call rule not given here. It counts as functional, organism-based. The gist of the method: (§1)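 Fresh donor PBMCs, HIV- and HBV-seronegative, were stimulated with 4 μg/ml PHA for 48 to 72 h and kept on 20 U/ml rhIL-2. Cells pooled from at least two donors were seeded at 5 × 10^4 per well and infected at MOI ~0.1. Nine compound concentrations were run in triplicate wells for 7 days.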
(In general: Tetrazolium dyes change colour on reduction, which living cells bring about.)

In data set [2] the test system is Human immunodeficiency virus 1. The data set can be described thus: Antiviral activity against HIV1 subtype B isolate 92BR014 infected in human PBMC after 48 to 72 hrs by MTS assay. The format is functional, organism-based. Particulars: Human immunodeficiency virus 1, isolate 92BR014. The gist of the method:
as §1

The subject of data set [3] is Human immunodeficiency virus 1. Kind of data set: Antiviral activity against HIV1 subtype B isolate 96USHIPS7 infected in human PBMC after 48 to 72 hrs by MTS assay. It counts as functional, organism-based. Particulars: Human immunodeficiency virus 1, isolate 96USHIPS7. The gist of the method: as §1
Data set [4] deals with Human immunodeficiency virus 1. Kind of data set: Antiviral activity against HIV1 isolate JR-CSF infected in human PBMC after 48 to 72 hrs by MTS assay. The format is functional. Particulars: Human immunodeficiency virus 1, JRCSF ISOLATE. In outline: (§2)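 This is the PHA/IL-2 PBMC assay run with JR-CSF preincubated with 8 × 10^6 pooled cells for 1 h at 37°C. Cells were then spinoculated at 200 × g for 1 h and held 2 h more. Infected cells (2.5 × 10^4) were added, without virus washout, to wells holding uninfected PBMCs and compound. Medium had 15% FBS, plus 0, 10, 15, 20 or 30% human serum.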

In data set [5] the test system is Human immunodeficiency virus 1. The data set can be described thus: Antiviral activity against HIV1 subtype C isolate 91IN101 infected in human PBMC after 48 to 72 hrs by MTS assay. The following applies: Human immunodeficiency virus 1, isolate 93IN101; in the assay text read “93IN101” for “91IN101”. The format is functional, organism-based. The gist of the method: as §1

In data set [6] the test system is Human immunodeficiency virus 1. The data set can be described thus: Antiviral activity against HIV1 subtype C isolate 93MW959 infected in human PBMC after 48 to 72 hrs by MTS assay. The following applies: Human immunodeficiency virus 1, isolate 93MW959. It counts as functional, organism-based. In outline:
as §1

Data set [7] deals with PBMC. The data set can be described thus: Cellular uptake in PHA/IL-2-stimulated human PBMC at 0.01 uM assessed as TFV level after 24 hrs by MS/MS analysis. The following applies: BLD = below limit of detection. It counts as ADME, cell-based. In outline: (§3)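 PHA/IL-2-stimulated PBMCs at 2 × 10^6 cells/ml (5 × 10^7 per flask) were exposed for 24 h at 37°C. Cells were washed three times in cold 0.9% NaCl and counted by trypan blue. Aliquots of 1 × 10^7 cells were pelleted. TFV, TFV-MP and TFV-PP were separated by ion-pairing reverse-phase gradient LC and detected by positive electrospray. Results are given as pmol/10^6 cells.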

Data set [8] deals with PBMC. Kind of data set: Cellular uptake in PHA/IL-2-stimulated human PBMC at 0.01 uM assessed as TFV-monophosphate after 24 hrs by MS/MS analysis. The format is ADME, cell-based. The following applies: BLD = below limit of detection. The gist of the method: as §3
The test system of data set [9] is PBMC. The data set can be described thus: Cellular uptake in PHA/IL-2-stimulated human PBMC at 0.1 uM assessed as TFV level after 24 hrs by MS/MS analysis. It counts as ADME, cell-based. Particulars: BLD = below limit of detection. The gist of the method: as §3
Data set [10] deals with PBMC. Kind of data set: Cellular uptake in PHA/IL-2-stimulated human PBMC at 0.1 uM assessed as TFV-monophosphate after 24 hrs by MS/MS analysis. The following applies: BLD = below limit of detection. The format is ADME, cell-based. In outline:
as §3

For data set [11], the system named is PBMC. The data set can be described thus: Cellular uptake in PHA/IL-2-stimulated human PBMC at 1 uM assessed as TFV level after 24 hrs by MS/MS analysis. The format is ADME, cell-based. In outline: (§4)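 PHA-stimulated (4 μg/ml PHA, 48 to 72 h; 20 U/ml rhIL-2) human PBMCs at 2 × 10^6 cells/ml in RPMI 1640 with 15% FBS, given tenofovir or prodrug (final 0.01 to 10 μM) for 24 h at 37°C. Cells washed three times in cold 0.9% NaCl, counted, and 1 × 10^7 cell aliquots pelleted. TFV, TFV-MP and TFV-PP were separated by ion-pairing reverse-phase LC and detected by positive-ion electrospray MS. Output is pmol per 10^6 cells.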

Data set [12] deals with PBMC. The data set can be described thus: Cellular uptake in PHA/IL-2-stimulated human PBMC at 10 uM assessed as TFV level after 24 hrs by MS/MS analysis. The format is ADME, cell-based. In outline:
as §4

For data set [13], the system named is Human immunodeficiency virus 1. Kind of data set: Antiviral activity against HIV1 group O isolate BCF01 infected in human PBMC after 48 to 72 hrs by MTS assay. It counts as functional, organism-based. The following applies: Human immunodeficiency virus 1, isolate BCF01. In outline:
as §1

The test system of data set [14] is Human immunodeficiency virus 1. Kind of data set: Antiviral activity against HIV1 subtype B isolate Ba-L infected in human MDM […] by MTS assay. The format is functional, organism-based. Particulars: Human immunodeficiency virus 1, isolate Ba-L.
Data set [15] relates to Human immunodeficiency virus 1. The data set can be described thus: Antiviral activity against HIV1 isolate JR-CSF infected in human MDM […] by MTS assay. It counts as functional. Particulars: Human immunodeficiency virus 1, JRCSF ISOLATE.
In data set [16] the test system is Human immunodeficiency virus 1. Kind of data set: Antiviral activity against HIV1 subtype B isolate 92TH014 infected in human MDM […] by MTS assay. The format is functional, organism-based. Particulars: Human immunodeficiency virus 1, isolate 92TH014.
Data set [17] relates to Human immunodeficiency virus 1. Kind of data set: Antiviral activity against HIV1 isolate JR-CSF infected in human PBMC after 48 to 72 hrs by MTS assay in presence of 10% human serum. The format is functional. The following applies: Human immunodeficiency virus 1, JRCSF ISOLATE. The gist of the method: as §2
The subject of data set [18] is Human immunodeficiency virus 1. Kind of data set: Antiviral activity against HIV1 isolate JR-CSF infected in human PBMC after 48 to 72 hrs by MTS assay in presence of 15% human serum. The format is functional. The following applies: Human immunodeficiency virus 1, JRCSF ISOLATE. In outline:
as §2

Data set [19] has as its system Human immunodeficiency virus 1. Kind of data set: Antiviral activity against HIV1 isolate JR-CSF infected in human PBMC after 48 to 72 hrs by MTS assay in presence of 20% human serum. The format is functional. The following applies: Human immunodeficiency virus 1, JRCSF ISOLATE. The gist of the method:
as §2

The subject of data set [20] is Human immunodeficiency virus 1. The data set can be described thus: Antiviral activity against HIV1 isolate JR-CSF infected in human PBMC after 48 to 72 hrs by MTS assay in presence of 100% human serum. It counts as functional. The following applies: Human immunodeficiency virus 1, JRCSF ISOLATE. The gist of the method:
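The value is an estimate for 100% human serum, extrapolated from JR-CSF EC50s measured in PHA/IL-2 PBMCs. Those assays used a virus preincubation/spinoculation step and contained 0 to 30% human serum on top of 15% FBS.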

In data set [21] the test system is PBMC. The data set can be described thus: Cellular uptake in human PBMC at 0.1 uM assessed as TFV level after 24 hrs by MS/MS analysis. It counts as ADME, cell-based. In outline: (§5)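 Human PBMCs, unstimulated or PHA/IL-2-stimulated, at 2 × 10^6 cells/ml in RPMI 1640 with 15% FBS, exposed 24 h at 37°C to final 0.01, 0.1, 1.0 or 10 μM of the prodrug, or 1.0 or 10 μM tenofovir. After cold saline washes the cells were counted and 1 × 10^7-cell pellets made. TFV, TFV-MP and TFV-PP were measured by ion-pairing LC with positive-ion electrospray MS as pmol/10^6 cells.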

In data set [22] the test system is PBMC. Kind of data set: Cellular uptake in human PBMC at 0.1 uM assessed as TFV-monophosphate after 24 hrs by MS/MS analysis. The format is ADME, cell-based. Particulars: BLD = below limit of detection. In outline: as §5
The test system of data set [23] is PBMC. Kind of data set: Cellular uptake in human PBMC at 0.1 uM assessed as TFV-diphosphate after 24 hrs by MS/MS analysis. The format is ADME, cell-based. In outline:
as §5

Data set [24] has as its system PBMC. The data set can be described thus: Cellular uptake in human PBMC at 1 uM assessed as TFV level after 24 hrs by MS/MS analysis. It counts as ADME, cell-based. The gist of the method: as §5
Data set [25] deals with PBMC. Kind of data set: Cellular uptake in PHA/IL-2-stimulated human PBMC at 1 uM after 24 hrs by MS/MS analysis. The format is ADME, cell-based. Particulars: BLD = below limit of detection. In outline: as §4
The test system of data set [26] is PBMC. Kind of data set: Cellular uptake in human PBMC at 1 uM after 24 hrs by MS/MS analysis. It counts as ADME, cell-based. The gist of the method: as §5
Data set [27] concerns PBMC. The data set can be described thus: Cellular uptake in human PBMC at 10 uM after 24 hrs by MS/MS analysis. The format is ADME, cell-based. The gist of the method:
as §5

What is called EC50 is the concentration giving half of the maximal effect. Consider `CCCCCCCCCCCCCCCCOCCCOP(=O)(O)CO[C@H](C)Cn1cnc2c(N)ncnc21` [TENOFOVIR EXALIDEX], for which the EC50 in data set [1] turned out to be 1.5 nM; in [2] it was 1.5 nM; in data set [3], 1.5 nM; in data set [4], 1.5 nM; in data set [5] it was 2.8 nM; in data set [6], 2.8 nM. The EC50 stood at 5 nM in data set [13]; 3.1 nM in [14]; 3.1 nM in data set [15]; 3.1 nM in data set [16]; 4.6 nM in [17]; 6.4 nM in data set [18]. Besides, the EC50 in [19] worked out at 11 nM; in data set [20] it was 53 nM. The Drug uptake result in the data set with PBMC [7] was “BLD”; in the data set with PBMC [8], “BLD”; in the data set on PBMC [9], “BLD”; with PBMC [10], “BLD”; with PBMC [11], 0.56 pmol/10^6 cells; in the data set with PBMC [12], 1.9 pmol/10^6 cells. The Drug uptake is 0.05 pmol/10^6 cells with PBMC [21], “BLD” with PBMC [22], 0.07 pmol/10^6 cells with PBMC [23] and 0.07 pmol/10^6 cells in the data set with PBMC [24].
Regarding `C[C@H](Cn1cnc2c(N)ncnc21)OCP(=O)(O)O` [TENOFOVIR ANHYDROUS], the Drug uptake entry was “BLD” in the data set with PBMC [25], “Not Active” in the data set on PBMC [26] and 0.11 pmol/10^6 cells with PBMC [27].
